This note sets out measurements from ChEMBL document CHEMBL1833967, “Bioassay-guided isolation of constituents of Piper sarmentosum using a mitochondrial transmembrane potential assay” (2011).

pEC50: −log10 of the molar value.

Assay [1] concerns HT-29. Put plainly: Cytotoxicity against human HT-29 cells after 3 days by sulforhodamine B assay. The assay is classed as functional. Conditions: read-out: ED50 (the source's name). On the technique in general: The SRB assay estimates cell density from bound dye.
Assay [2] deals with HT-29. Put plainly: Induction of apoptosis in human HT-29 cells assessed reduction of mitochondrial membrane potential after 2 hrs by using JC1 staining by fluorescence cell-based assay. To be noted: HT-29, 2 h, read-out: ED50 (the source's name). The assay is classed as functional.
For another assay, the system named is HL-60. Put plainly: Inhibition of chymotrypsin-like activity of purified human 20S proteasome in HL60 cells using N-succinyl-Leu-Leu-Val-Tyr-AMC as substrate pre-incubated for 10 mins by fluorimetric assay. The format is cell-based. Summed up: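 Enzyme source was a proteasome fraction isolated from HL-60 human leukemia cells. […] Activity is reported as ED50 in μM.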

`COc1cc(O)c2c(c1Cc1ccccc1O)O[C@H](c1ccccc1)CC2=O`: the pEC50 in the assay with HT-29 [1] (Homo sapiens, HT-29, 72 h) is less than 4.70; in the assay with HT-29 [2] it was 4.87. Also, in the assay with HL-60, the ED50 was greater than 20 µM.

On to `COc1c(Cc2ccccc2O)c(O)c2c(c1Cc1ccccc1O)O[C@H](c1ccccc1)CC2=O`, for which the pEC50 is less than 4.70 in the assay with HT-29 [1] (Homo sapiens, HT-29, 72 h) and 5.80 in the assay on HT-29 [2]. Besides, the ED50 with HL-60 was found to be 3.45 µM.

As for `CC(C)C[C@H](NC(=O)[C@H](Cc1ccccc1)NC(=O)c1cnccn1)B(O)O` [BORTEZOMIB], the pEC50 with HT-29 [1] (Homo sapiens, HT-29, 72 h) is less than 4.70.

Take `O=C1C[C@@H](c2ccccc2)Oc2c(Cc3ccccc3O)c(O)c(Cc3ccccc3O)c(O)c21` [DICHAMANETIN]: in the assay with HT-29 [1], the pEC50 is less than 4.70. In the assay on HL-60, this molecule displayed an ED50 greater than 20 µM.

Take `O=C1C[C@@H](c2ccccc2)Oc2cc(O)c(Cc3ccccc3O)c(O)c21` [ISOCHAMANETIN]: in the assay with HT-29 [1] (Homo sapiens, HT-29, 72 h), the pEC50 was less than 4.70. The molecule also registered an ED50 in the assay with HL-60 greater than 20 µM.

Regarding `CC(=O)O[C@H]1C(=O)[C@@]2(C)[C@H]([C@H](OC(=O)c3ccccc3)[C@]3(O)C[C@H](OC(=O)[C@H](O)[C@@H](NC(=O)c4ccccc4)c4ccccc4)C(C)=C1C3(C)C)[C@]1(OC(C)=O)CO[C@@H]1C[C@@H]2O` [PACLITAXEL], in the assay with HT-29 [1] (Homo sapiens, HT-29, 72 h), the pEC50 is 8.22.

For `O=C1C[C@@H](c2ccccc2)Oc2cc(O)cc(O)c21` [PINOCEMBRIN], the pEC50 with HT-29 [1] (Homo sapiens, HT-29, 72 h) is less than 4.70. Moreover, the ED50 in the assay on HL-60 is 2.87 µM.

For `CC(C)CNC(=O)/C=C/C=C/CCCCc1ccc2c(c1)OCO2` [PIPERCALLOSINE], the pEC50 was less than 4.70 with HT-29 [1] (Homo sapiens, HT-29, 72 h) and 5.34 with HT-29 [2]. This molecule also returned an ED50 in the assay with HL-60 greater than 20 µM.

For the molecule `O=C1C[C@@H](c2ccccc2)Oc2c(Cc3cc(Cc4cc(Cc5ccccc5O)ccc4O)ccc3O)c(O)c(Cc3ccccc3O)c(O)c21` [SARMENTOSUMIN A], the pEC50 in the assay with HT-29 [1] (Homo sapiens, HT-29, 72 h) is less than 4.70. Moreover, the ED50 in the assay on HL-60 is greater than 20 µM.

`O=C1C[C@@H](c2ccccc2)Oc2c(Cc3ccccc3O)c(O)c(Cc3cc(Cc4cc(Cc5ccccc5O)ccc4O)ccc3O)c(O)c21` [SARMENTOSUMIN B]: the pEC50 in the assay with HT-29 [1] (Homo sapiens, HT-29, 72 h) was less than 4.70. In the assay on HL-60, this molecule came in with an ED50 greater than 20 µM.

Regarding `O=C1C[C@@H](c2ccccc2)Oc2c(Cc3ccccc3O)c(O)c(Cc3cc(Cc4cc(Cc5cc(Cc6ccccc6O)ccc5O)ccc4O)ccc3O)c(O)c21` [SARMENTOSUMIN C], the pEC50 in the assay with HT-29 [1] (Homo sapiens, HT-29, 72 h) is less than 4.70; in the assay on HT-29 [2] it was 5.60. The ED50 with HL-60 is greater than 20 µM.

With `O=C1C[C@@H](c2ccccc2)Oc2c(Cc3cc(Cc4ccccc4O)ccc3O)c(O)c(Cc3cc(Cc4cc(Cc5ccccc5O)ccc4O)ccc3O)c(O)c21` [SARMENTOSUMIN D], in the assay on HT-29 [1] (Homo sapiens, HT-29, 72 h), the pEC50 is less than 4.70. The molecule further came in with an ED50 in the assay with HL-60 greater than 20 µM.
